ChEMBL document CHEMBL4706527, “Identification of novel quinoline analogues bearing thiazolidinones as potent kinase inhibitors for the treatment of colorectal cancer” (Eur J Med Chem, 2020)
Activity calls are given as the source filed them. No cut-off for these calls is given here.

How the values were obtained:
HT-29 [1] = assay: cells; details: Homo sapiens
[2] = target: T1, Hepatocyte growth factor receptor (Homo sapiens, UniProt P08581); assay: Inhibition of c-Met (unknown origin) using FAM-labelled peptide and ATP incubated for 10 mins by mobility shift assay relative to control
[3] = target: Macrophage-stimulating protein receptor (Homo sapiens, UniProt Q04912); assay: Inhibition of Ron (unknown origin) using FAM-labelled peptide and ATP incubated for 10 mins by mobility shift assay
HT-29 [4] = assay: Antiproliferative activity against human HT-29 cells assessed as dead cells by measuring green fluorescent cells at 5 ug/mL for 72 hrs by IncuCyte live-cell imaging assay; assay type: functional, cell-based; details: dose 5.0 µg/ml
Summary of the method: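 HT-29 cells (5×10^3 per well) in DMEM with 10% FBS at 37 °C, 5% CO2; compound added after 24 h culture. YOYO-1 iodide added, green-fluorescent cells counted as dead; live-cell imaging every 2 h for 72 h; three replicates; mean ± SD of three independent experiments.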

HT-29 [5] = assay: Cytotoxicity against human HT-29 cells assessed as reduction in cell viability at 5 ug/mL by MTT assay; assay type: functional, cell-based; details: dose 5.0 µg/ml
HT-29 [6] = assay: Cytotoxicity against human HT-29 cells assessed as reduction in cell viability measured after 36 hrs by MTT assay; assay type: functional, cell-based; details: dose 0.56-1.67 µg/ml
HT-29 [7] = assay: Antiproliferative activity against human HT-29 cells assessed as dead cells by measuring green fluorescent cells for 48 to 72 hrs by IncuCyte live-cell imaging assay; assay type: functional, cell-based
Summary of the method: (§1)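 HT-29 cells (5×10^3/well) in DMEM with 10% FBS, cultured 24 h at 37 °C, 5% CO2, then treated with graded concentrations of compound; 0.1% DMSO vehicle control. YOYO-1 iodide DNA dye added; green-fluorescent cells counted as dead, imaged every 2 h for 72 h in an IncuCyte system. Three replicates; mean ± SD of three independent experiments.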

HT-29 [8] = assay: Antiproliferative activity against human HT-29 cells assessed as dead cells by measuring green fluorescent cells at 1 to 3 ug/mL by IncuCyte live-cell imaging assay; assay type: functional, cell-based
Summary of the method: as §1

FHC [9] = assay: Antiproliferative activity aganist human FHC at 10 ug/ml measured after 72 hrs by MTT assay; assay type: cell-based; details: at 10 µg/mL
HT-29 [10] = assay: Cell cycle arrest in human HT-29 cells assessed as accumulation in G0/G1 phase at 0.3 ug/ml incubated for 48 hrs by propidium iodide base flow cytometry analysis (reference value: 71.6%); assay type: functional; details: dose 0.3 µg/ml
HT-29 [11] = assay: Cell cycle arrest in human HT-29 cells assessed as accumulation in S phase at 0.3 ug/ml incubated for 48 hrs by propidium iodide base flow cytometry analysis (reference value: 22.4%); assay type: functional; details: dose 0.3 µg/ml
HT-29 [12] = assay: Cell cycle arrest in human HT-29 cells assessed as accumulation in G2/M phase at 0.3 ug/ml incubated for 48 hrs by propidium iodide base flow cytometry analysis (reference value: 2.4%); assay type: functional; details: dose 0.3 µg/ml
HT-29 [13] = assay: Cell cycle arrest in human HT-29 cells assessed as accumulation in G0/G1 phase at 1 ug/ml incubated for 48 hrs by propidium iodide base flow cytometry analysis (reference value: 71.6%); assay type: functional; details: dose 1 µg/ml
HT-29 [14] = assay: Cell cycle arrest in human HT-29 cells assessed as accumulation in S phase at 1 ug/ml incubated for 48 hrs by propidium iodide base flow cytometry analysis (reference value: 22.4%); assay type: functional; details: dose 1 µg/ml
HT-29 [15] = assay: Cell cycle arrest in human HT-29 cells assessed as accumulation in G2/M phase at 1 ug/ml incubated for 48 hrs by propidium iodide base flow cytometry analysis (reference value: 2.4%); assay type: functional; details: dose 1 µg/ml
HT-29 [16] = assay: Cell cycle arrest in human HT-29 cells assessed as accumulation in G0/G1 phase at 3 ug/ml incubated for 48 hrs by propidium iodide base flow cytometry analysis (reference value: 71.6%); assay type: functional; details: dose 3 µg/ml
HT-29 [17] = assay: Cell cycle arrest in human HT-29 cells assessed as accumulation in S phase at 3 ug/ml incubated for 48 hrs by propidium iodide base flow cytometry analysis (reference value: 22.4%); assay type: functional; details: dose 3 µg/ml
HT-29 [18] = assay: Cell cycle arrest in human HT-29 cells assessed as accumulation in G2/M phase at 3 ug/ml incubated for 48 hrs by propidium iodide base flow cytometry analysis (reference value: 2.4%); assay type: functional; details: dose 3 µg/ml
[19] = target: T1, Hepatocyte growth factor receptor; assay: Inhibition of c-Met (unknown origin) using FAM-labelled peptide and ATP incubated for 10 mins by mobility shift assay
[20] = target: Mast/stem cell growth factor receptor Kit (Homo sapiens, UniProt P10721); assay: Inhibition of c-Kit (unknown origin) using FAM-labelled peptide and ATP incubated for 10 mins by mobility shift assay
[21] = target: T2, Tyrosine-protein kinase receptor UFO (Homo sapiens, UniProt P30530); assay: Inhibition of AXL (unknown origin) using FAM-labelled peptide and ATP incubated for 10 mins by mobility shift assay
T2 sequence (P30530 whole entry): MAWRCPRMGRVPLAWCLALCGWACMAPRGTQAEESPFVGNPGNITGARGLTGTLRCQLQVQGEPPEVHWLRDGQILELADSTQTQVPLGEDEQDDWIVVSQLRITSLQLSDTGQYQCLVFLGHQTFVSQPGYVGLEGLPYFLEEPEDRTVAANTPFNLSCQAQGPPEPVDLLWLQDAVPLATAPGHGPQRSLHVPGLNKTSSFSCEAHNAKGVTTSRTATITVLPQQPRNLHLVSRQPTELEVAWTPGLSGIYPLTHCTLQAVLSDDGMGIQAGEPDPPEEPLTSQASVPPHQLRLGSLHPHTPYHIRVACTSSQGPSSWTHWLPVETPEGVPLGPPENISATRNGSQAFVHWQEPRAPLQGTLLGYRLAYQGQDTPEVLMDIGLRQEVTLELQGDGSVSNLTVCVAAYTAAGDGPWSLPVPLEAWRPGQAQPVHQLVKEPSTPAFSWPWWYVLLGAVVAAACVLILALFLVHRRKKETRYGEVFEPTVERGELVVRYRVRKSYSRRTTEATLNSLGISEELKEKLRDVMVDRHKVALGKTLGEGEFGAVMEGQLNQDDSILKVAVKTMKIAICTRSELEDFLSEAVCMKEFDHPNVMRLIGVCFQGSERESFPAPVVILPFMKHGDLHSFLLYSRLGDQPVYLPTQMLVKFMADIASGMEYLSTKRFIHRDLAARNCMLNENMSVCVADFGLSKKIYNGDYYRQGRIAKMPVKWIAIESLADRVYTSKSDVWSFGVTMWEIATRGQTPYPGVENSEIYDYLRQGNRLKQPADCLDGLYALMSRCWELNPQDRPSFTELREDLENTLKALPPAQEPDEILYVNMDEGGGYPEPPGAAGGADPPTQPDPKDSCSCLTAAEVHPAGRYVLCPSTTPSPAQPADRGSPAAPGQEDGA

[22] = target: Platelet-derived growth factor receptor alpha (Homo sapiens, UniProt P16234); assay: Inhibition of PDGFR alpha (unknown origin) by mobility shift assay
[23] = target: Proto-oncogene tyrosine-protein kinase Src (Homo sapiens, UniProt P12931); assay: Inhibition of c-Src (unknown origin) using FAM-labelled peptide and ATP incubated for 10 mins by mobility shift assay
[24] = target: Insulin-like growth factor 1 receptor (Homo sapiens, UniProt P08069); assay: Inhibition of IGF1R (unknown origin) by mobility shift assay
[25] = target: Serine/threonine-protein kinase B-raf (Homo sapiens, UniProt P15056); assay: Inhibition of B-Raf (unknown origin) by mobility shift assay
FHC [26] = assay: Cytotoxicity aganist human FHC at 10 ug/ml measured after 72 hrs by IncuCyte live-cell imaging assay
HT-29 [27] = assay: Cytotoxicity against human HT-29 cells assessed as reduction in cell viability measured at 0.56 to 1.67 microg/ml by IncuCyte live-cell imaging assay; details: dose 0.56-1.67 µg/ml, TDE = time-dependent effect
FHC [28] = assay: Cytotoxicity aganist human FHC at 0.19 ug/ml measured after 72 hrs by IncuCyte live-cell imaging assay

T1 sequence (P08581 whole entry): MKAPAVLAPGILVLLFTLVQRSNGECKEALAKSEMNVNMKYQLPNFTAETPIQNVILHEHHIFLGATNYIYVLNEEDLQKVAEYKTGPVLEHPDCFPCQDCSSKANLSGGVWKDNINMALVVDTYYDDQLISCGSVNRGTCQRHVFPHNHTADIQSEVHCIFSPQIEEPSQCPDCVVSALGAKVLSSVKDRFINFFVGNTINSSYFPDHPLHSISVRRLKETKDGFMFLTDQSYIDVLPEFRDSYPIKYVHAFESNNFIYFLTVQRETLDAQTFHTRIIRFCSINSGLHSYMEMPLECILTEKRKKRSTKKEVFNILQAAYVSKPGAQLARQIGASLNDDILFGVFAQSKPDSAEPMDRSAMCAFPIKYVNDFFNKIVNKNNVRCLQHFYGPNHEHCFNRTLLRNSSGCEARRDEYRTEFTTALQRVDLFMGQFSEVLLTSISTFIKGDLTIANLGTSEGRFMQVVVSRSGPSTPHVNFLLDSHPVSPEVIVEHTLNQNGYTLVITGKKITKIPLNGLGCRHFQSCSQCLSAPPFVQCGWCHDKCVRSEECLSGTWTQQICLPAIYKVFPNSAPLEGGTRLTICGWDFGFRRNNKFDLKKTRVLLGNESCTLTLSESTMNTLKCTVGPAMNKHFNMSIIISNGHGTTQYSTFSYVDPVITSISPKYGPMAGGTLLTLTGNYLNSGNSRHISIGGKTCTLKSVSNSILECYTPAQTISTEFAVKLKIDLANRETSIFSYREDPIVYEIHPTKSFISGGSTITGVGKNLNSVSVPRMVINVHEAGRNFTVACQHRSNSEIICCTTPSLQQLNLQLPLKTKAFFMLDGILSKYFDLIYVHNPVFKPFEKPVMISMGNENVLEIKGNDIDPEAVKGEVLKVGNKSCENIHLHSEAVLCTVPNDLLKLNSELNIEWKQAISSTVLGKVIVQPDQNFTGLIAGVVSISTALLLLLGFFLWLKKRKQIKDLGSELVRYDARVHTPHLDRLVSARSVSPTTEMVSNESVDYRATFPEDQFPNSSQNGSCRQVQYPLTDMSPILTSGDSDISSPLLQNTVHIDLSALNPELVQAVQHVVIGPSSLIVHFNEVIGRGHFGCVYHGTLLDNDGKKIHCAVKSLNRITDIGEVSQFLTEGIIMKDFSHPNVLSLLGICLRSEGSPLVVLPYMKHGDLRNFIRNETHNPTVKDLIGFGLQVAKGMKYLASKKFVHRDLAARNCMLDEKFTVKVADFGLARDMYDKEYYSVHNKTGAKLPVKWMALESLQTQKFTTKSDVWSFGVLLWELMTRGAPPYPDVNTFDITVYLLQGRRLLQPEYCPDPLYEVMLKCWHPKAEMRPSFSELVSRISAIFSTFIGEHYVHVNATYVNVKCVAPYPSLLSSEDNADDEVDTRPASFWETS
Sequence of Insulin-like growth factor 1 receptor (P08069 31-736 limits assumed): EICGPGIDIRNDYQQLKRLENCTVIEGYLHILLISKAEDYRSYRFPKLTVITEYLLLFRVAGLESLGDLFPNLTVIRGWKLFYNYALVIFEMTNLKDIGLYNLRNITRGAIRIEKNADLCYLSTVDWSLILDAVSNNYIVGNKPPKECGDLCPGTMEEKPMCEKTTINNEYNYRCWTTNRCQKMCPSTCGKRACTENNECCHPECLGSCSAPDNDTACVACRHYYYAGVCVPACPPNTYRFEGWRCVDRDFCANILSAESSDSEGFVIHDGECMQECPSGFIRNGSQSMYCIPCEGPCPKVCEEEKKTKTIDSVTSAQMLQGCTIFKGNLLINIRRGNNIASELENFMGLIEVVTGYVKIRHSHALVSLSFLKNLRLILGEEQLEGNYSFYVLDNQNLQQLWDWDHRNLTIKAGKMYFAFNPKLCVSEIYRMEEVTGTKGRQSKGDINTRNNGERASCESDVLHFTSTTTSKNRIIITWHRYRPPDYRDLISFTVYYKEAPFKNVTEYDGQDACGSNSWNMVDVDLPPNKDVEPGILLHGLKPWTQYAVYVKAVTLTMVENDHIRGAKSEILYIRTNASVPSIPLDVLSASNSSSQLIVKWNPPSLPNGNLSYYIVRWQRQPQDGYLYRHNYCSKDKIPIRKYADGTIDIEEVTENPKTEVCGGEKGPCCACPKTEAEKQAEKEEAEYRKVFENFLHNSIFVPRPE
Sequence of Insulin-like growth factor 1 receptor (P08069 741-1367 limits assumed): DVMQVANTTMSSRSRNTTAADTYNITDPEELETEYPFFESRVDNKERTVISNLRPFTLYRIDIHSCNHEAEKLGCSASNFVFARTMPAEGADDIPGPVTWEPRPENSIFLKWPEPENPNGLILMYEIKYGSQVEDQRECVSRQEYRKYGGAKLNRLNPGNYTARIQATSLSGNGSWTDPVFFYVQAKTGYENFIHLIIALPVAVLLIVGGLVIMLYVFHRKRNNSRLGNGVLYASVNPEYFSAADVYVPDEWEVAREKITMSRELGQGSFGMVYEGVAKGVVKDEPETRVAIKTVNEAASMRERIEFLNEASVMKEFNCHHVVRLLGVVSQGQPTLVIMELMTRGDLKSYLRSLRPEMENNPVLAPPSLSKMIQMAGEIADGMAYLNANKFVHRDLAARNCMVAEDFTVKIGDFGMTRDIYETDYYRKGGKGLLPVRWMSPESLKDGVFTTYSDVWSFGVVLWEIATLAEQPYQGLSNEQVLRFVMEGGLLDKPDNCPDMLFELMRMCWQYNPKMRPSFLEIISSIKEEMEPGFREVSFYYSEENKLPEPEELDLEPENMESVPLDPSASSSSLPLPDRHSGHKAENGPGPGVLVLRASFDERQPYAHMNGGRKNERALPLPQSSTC
Sequence of Macrophage-stimulating protein receptor (Q04912 25-304 limits assumed): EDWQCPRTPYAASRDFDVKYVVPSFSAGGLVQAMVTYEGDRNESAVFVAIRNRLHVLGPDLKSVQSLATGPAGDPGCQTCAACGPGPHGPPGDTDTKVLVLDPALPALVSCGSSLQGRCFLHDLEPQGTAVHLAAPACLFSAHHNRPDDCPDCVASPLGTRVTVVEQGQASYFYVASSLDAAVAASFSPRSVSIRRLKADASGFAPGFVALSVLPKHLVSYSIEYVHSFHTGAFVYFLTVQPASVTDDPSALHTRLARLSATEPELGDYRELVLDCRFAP
Sequence of Macrophage-stimulating protein receptor (Q04912 310-1400 limits assumed): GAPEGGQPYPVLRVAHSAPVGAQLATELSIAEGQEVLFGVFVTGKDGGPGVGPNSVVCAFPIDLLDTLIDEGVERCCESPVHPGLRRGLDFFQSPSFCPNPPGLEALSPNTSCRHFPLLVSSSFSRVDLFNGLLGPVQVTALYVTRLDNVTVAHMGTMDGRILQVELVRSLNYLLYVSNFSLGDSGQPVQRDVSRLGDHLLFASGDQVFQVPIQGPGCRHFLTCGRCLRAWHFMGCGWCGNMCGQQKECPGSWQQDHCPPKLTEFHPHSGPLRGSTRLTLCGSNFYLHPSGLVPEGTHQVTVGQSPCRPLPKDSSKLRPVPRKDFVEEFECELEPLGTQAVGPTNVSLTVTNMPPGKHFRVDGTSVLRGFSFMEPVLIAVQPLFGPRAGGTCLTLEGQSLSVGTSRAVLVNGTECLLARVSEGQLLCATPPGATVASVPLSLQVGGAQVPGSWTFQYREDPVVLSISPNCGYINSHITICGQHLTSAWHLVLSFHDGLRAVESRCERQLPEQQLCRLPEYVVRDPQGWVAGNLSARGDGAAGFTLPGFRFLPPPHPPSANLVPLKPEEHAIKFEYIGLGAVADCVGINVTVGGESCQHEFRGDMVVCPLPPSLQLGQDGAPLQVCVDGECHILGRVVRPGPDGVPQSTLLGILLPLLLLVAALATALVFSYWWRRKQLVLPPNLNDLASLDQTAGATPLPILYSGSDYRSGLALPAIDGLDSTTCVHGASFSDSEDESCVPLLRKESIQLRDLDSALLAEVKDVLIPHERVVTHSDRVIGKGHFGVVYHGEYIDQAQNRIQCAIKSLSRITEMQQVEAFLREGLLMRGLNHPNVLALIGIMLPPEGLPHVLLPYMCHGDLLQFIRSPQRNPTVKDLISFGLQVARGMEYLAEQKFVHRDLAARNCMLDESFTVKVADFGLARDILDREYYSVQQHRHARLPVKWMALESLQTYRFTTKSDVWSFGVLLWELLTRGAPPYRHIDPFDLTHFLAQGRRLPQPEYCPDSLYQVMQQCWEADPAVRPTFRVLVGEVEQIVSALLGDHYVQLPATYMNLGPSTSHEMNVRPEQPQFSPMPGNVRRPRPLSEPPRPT
Sequence of Mast/stem cell growth factor receptor Kit (P10721 whole entry): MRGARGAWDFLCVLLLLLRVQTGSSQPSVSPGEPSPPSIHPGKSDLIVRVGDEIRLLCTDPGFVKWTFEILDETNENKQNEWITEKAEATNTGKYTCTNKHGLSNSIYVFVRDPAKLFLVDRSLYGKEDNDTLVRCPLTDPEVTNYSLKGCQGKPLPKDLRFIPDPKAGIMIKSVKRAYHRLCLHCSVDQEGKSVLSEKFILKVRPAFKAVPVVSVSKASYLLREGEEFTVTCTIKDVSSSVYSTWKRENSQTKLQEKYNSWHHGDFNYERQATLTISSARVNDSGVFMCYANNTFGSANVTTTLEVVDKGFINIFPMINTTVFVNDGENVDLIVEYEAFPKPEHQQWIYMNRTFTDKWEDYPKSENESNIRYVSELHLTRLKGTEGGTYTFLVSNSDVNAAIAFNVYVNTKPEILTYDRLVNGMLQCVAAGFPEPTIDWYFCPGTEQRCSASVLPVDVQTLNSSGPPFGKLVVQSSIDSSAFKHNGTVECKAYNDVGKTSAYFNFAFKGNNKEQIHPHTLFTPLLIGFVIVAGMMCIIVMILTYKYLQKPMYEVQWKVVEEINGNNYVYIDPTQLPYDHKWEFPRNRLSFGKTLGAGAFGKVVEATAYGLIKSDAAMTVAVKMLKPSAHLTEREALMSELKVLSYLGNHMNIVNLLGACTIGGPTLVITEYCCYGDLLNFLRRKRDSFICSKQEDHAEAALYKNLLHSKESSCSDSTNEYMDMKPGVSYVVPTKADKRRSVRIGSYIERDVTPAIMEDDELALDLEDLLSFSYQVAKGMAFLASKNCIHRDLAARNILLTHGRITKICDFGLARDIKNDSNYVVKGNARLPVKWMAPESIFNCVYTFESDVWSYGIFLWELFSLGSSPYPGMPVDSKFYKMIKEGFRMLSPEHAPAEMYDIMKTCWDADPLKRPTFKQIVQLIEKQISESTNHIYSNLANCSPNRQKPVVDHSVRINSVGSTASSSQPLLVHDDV

COc1cc2c(Sc3ccc(NC(=O)NN4C(=O)CSC4c4c(F)cccc4F)cc3)ccnc2cc1OC1CCCN(C(=O)NC(C)C)C1 (configuration not stated)
IC50 (HT-29 [1]): > 10000 nM

COc1cc2c(Oc3ccc(NC(=O)NN4C(=O)CSC4c4ccccc4F)cc3)ccnc2cc1OC1CCN(C(=O)NC(C)C)CC1 (configuration not stated)
IC50 (HT-29 [1]): 410 nM

COc1cc2c(Oc3ccc(NC(=O)NN4C(=O)CSC4c4c(F)cc(F)cc4F)cc3)ccnc2cc1OC1CCN(C(=O)NC(C)C)CC1 (configuration not stated)
IC50 (HT-29 [1]): 910 nM

COc1cc2nccc(Sc3ccc(NC(=O)NN4C(=O)CSC4c4c(F)cccc4F)cc3)c2cc1OCC1CCN(C(=O)NC(C)C)CC1 (configuration not stated)
IC50 (HT-29 [1]): > 10000 nM

COc1cc2c(Sc3ccc(NC(=O)NN4C(=O)CSC4c4c(F)cccc4F)cc3)ccnc2cc1OC1CCN(C(=O)NC(C)C)CC1 (configuration not stated)
IC50 (HT-29 [1]): 420 nM

COc1cc2c(Oc3ccc(NC(=O)NN4C(=O)CSC4c4ccc(F)cc4)cc3)ccnc2cc1OC1CCN(C(=O)NCc2ccccc2)CC1 (configuration not stated)
IC50 (HT-29 [1]): 6600 nM

COc1cc2c(Oc3ccc(NC(=O)NN4C(=O)CSC4c4c(F)cccc4F)cc3)ccnc2cc1OC1CCN(C(=O)NC(C)C)CC1 (configuration not stated)
IC50 [2]: 382 nM
IC50 [3]: 122 nM
Activity (HT-29 [4]): Active
Activity (HT-29 [5]): Active
Activity (HT-29 [6]): Dose-dependent effect
Activity (HT-29 [7]; dose 1-3 µg/ml, time 48-72 hrs): Dose-dependent effect
Activity (HT-29 [8]; dose 1-3 µg/ml, time 48-72 hrs, TDE = time-dependent effect): Tde
Activity (FHC [9]): 26.7%
Activity (HT-29 [10]): 71.3%
Activity (HT-29 [11]): 19.7%
Activity (HT-29 [12]): 3.8%
Activity (HT-29 [13]): 71.5%
Activity (HT-29 [14]): 20.3%
Activity (HT-29 [15]): 4.3%
Activity (HT-29 [16]): 71.2%
Activity (HT-29 [17]): 18.3%
Activity (HT-29 [18]): 4.4%
IC50 [19]: 382 nM
IC50 [20]: > 10000 nM
IC50 [21]: 632 nM
IC50 [22]: 384 nM
IC50 [23]: 421 nM
IC50 [24]: > 10000 nM
IC50 [25]: > 10000 nM
IC50 (HT-29 [1]): 310 nM
Activity (FHC [26]): Toxic
Activity (HT-29 [27]): Tde

COc1cc2c(Sc3ccc(NC(=O)NN4C(=O)CSC4c4c(F)cccc4F)cc3)cc(N)nc2cc1OC1CCN(C(=O)NC(C)C)CC1 (configuration not stated)
IC50 (HT-29 [1]): 5600 nM

COc1cc2c(Oc3ccc(NC(=O)NN4C(=O)CSC4c4ccccc4)cc3)ccnc2cc1OC1CCN(C(=O)NC(C)C)CC1 (configuration not stated)
IC50 (HT-29 [1]): 1260 nM

COc1cc2c(Oc3ccc(NC(=O)NN4C(=O)CSC4c4cccc(F)c4)cc3)ccnc2cc1OC1CCN(C(=O)NC(C)C)CC1 (configuration not stated)
IC50 (HT-29 [1]): 670 nM

COc1cc2c(Sc3ccc(NC(=O)NN4C(=O)CSC4c4c(F)cccc4F)cc3)ccnc2cc1OCC1CCN(C(=O)NC(C)C)CC1 (configuration not stated)
IC50 (HT-29 [1]): 390 nM

COc1cc2c(Oc3ccc(NC(=O)NN4C(=O)CSC4c4ccc(F)cc4)cc3)ccnc2cc1OC1CCN(C(=O)NC2CCCCC2)CC1 (configuration not stated)
IC50 (HT-29 [1]): 3420 nM

CCNC(=O)N1CCC(Oc2cc3nccc(Oc4ccc(NC(=O)NN5C(=O)CSC5c5ccc(F)cc5)cc4)c3cc2OC)CC1 (configuration not stated)
IC50 (HT-29 [1]): 2250 nM

CNC(=O)c1cc(Oc2ccc(NC(=O)Nc3ccc(Cl)c(C(F)(F)F)c3)c(F)c2)ccn1 [REGORAFENIB]
Activity (HT-29 [4]): Active
Activity (HT-29 [5]): inactive
Activity (HT-29 [6]): inactive
Activity (HT-29 [7]): Active
AC50 (HT-29 [8]): Active
Activity (FHC [9]): 13.5%
Activity (HT-29 [16]): 78.5%
Activity (HT-29 [17]): 15.7%
Activity (HT-29 [18]): 2%
IC50 (HT-29 [1]): 2870 nM
Activity (FHC [26]): Toxic
Activity (FHC [28]): Toxic

CCCCNC(=O)N1CCC(Oc2cc3nccc(Oc4ccc(NC(=O)NN5C(=O)CSC5c5ccc(F)cc5)cc4)c3cc2OC)CC1 (configuration not stated)
IC50 (HT-29 [1]): 1700 nM

COc1cc2c(Oc3ccc(NC(=O)NN4C(=O)CSC4c4ccc(F)cc4)cc3)ccnc2cc1OC1CCN(C(=O)NC(C)C)CC1 (configuration not stated)
IC50 (HT-29 [1]): 860 nM

COc1cc2c(Oc3ccc(NC(=O)NN4C(=O)CSC4c4ccc(F)c(F)c4)cc3)ccnc2cc1OC1CCN(C(=O)NC(C)C)CC1 (configuration not stated)
IC50 (HT-29 [1]): 1060 nM

COc1cc2c(Oc3cccc(NC(=O)NN4C(=O)CSC4c4c(F)cccc4F)c3)ccnc2cc1OC1CCN(C(=O)NC(C)C)CC1 (configuration not stated)
IC50 (HT-29 [1]): > 10000 nM

COc1cc2c(Oc3ccc(NC(=O)NN4C(=O)CSC4c4ccc(F)cc4F)cc3)ccnc2cc1OC1CCN(C(=O)NC(C)C)CC1 (configuration not stated)
IC50 (HT-29 [1]): 950 nM

COc1cc2c(Oc3ccc(NC(=O)NN4C(=O)CSC4c4cccc(F)c4F)cc3)ccnc2cc1OC1CCN(C(=O)NC(C)C)CC1 (configuration not stated)
IC50 (HT-29 [1]): 790 nM
